These results are taken from ChEMBL document CHEMBL1156715, “Synthesis of new 3-pyridinecarboxylates of potential vasodilation properties” (Eur J Med Chem, 2008).

The structures appear in SMILES notation. pIC50: −log10 of the molar value.

This assay has as its system Aorta. The assay can be described thus: Vasodilation activity in Wistar rat thoracic aorta assessed as reduction of norepinephrine hydrochloride-induced contracture after 2 hrs. In kind it is functional, tissue-based. A digest of the protocol: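 Endothelium-denuded aortic preparations (functional endothelium removed, confirmed by <10% acetylcholine relaxation of pre-contracted aorta) equilibrated 2 h under 2 g resting tension. Contraction to norepinephrine hydrochloride (3 × 10^-7 to 3 × 10^-3 M) recorded isometrically before and after increasing test concentrations. DMSO stock 50 mg/ml; DMSO-only controls. IC50 = concentration giving 50% reduction of maximal norepinephrine contracture.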
Broadly, the pIC50 is the negative decadic logarithm of the IC50, by convention in mol/L. As for `CCOC(=O)c1c(-c2ccc(C)cc2)cc(-c2ccccc2)nc1N1CCN(c2nc(-c3ccccc3)cc(-c3ccc(C)cc3)c2C(=O)OCC)CC1`, the pIC50 is 3.64.

As to `CCOC(=O)c1c(-c2ccc(C)cc2)cc(-c2ccccc2)nc1Nc1ccc(Cl)cc1`, the pIC50 was 3.58.

Regarding `CCOC(=O)c1c(-c2ccc(F)cc2)cc(-c2ccccc2)nc1N`, the negative logarithm of the IC50 (pIC50) was 3.47.

`CCOC(=O)c1c(-c2ccc(C)cc2)cc(-c2ccccc2)nc1N`: the pIC50 was 3.49.

As for `CCOC(=O)c1c(-c2ccc(C)cc2)cc(-c2ccccc2)nc1N1CCCCC1`, the pIC50 was 3.76.

For `CCOC(=O)c1c(-c2ccc(C)cc2)cc(-c2ccccc2)nc1N1CCOCC1`, the negative-log IC50 (pIC50) is 3.47.

On to `CCOC(=O)c1c(-c2ccc(F)cc2)cc(-c2ccccc2)nc1Nc1ccc(OC)cc1`, for which the pIC50 is 3.60.

Take `CCOC(=O)c1c(-c2ccc(F)cc2)cc(-c2ccccc2)nc1N1CCCCC1`: the pIC50 is 3.46.

As to `CCOC(=O)c1c(-c2ccc(F)cc2)cc(-c2ccccc2)nc1Nc1ccc(Cl)cc1`, the pIC50 was 3.15.

Consider `CCOC(=O)c1c(-c2ccc(F)cc2)cc(-c2ccccc2)nc1N1CCOCC1`, for which the pIC50 is 3.84.

With `CCOC(=O)c1c(-c2ccc(F)cc2)cc(-c2ccccc2)nc1Nc1ccccc1`, the pIC50 is 3.44.

As for `CCOC(=O)c1c(-c2ccc(C)cc2)cc(-c2ccccc2)nc1Nc1ccc(OC)cc1`, the negative-log IC50 (pIC50) is 3.63.
